In ChEMBL document CHEMBL4406905, “The adduct formation between the thioguanine-polyamine ligands and DNA with the AP site under UVA irradiated and non-irradiated conditions” (Bioorg Med Chem, 2019):
Calls of active or inactive are those of the source. The rule behind the calls is not given here.

Tests used:
[1] = Induction of DNA cleavage in 5'-FAM-DNA1(U)/DNA2(C) duplex DNA (unknown origin) assessed as increase in slower moving bands at 10 uM measured after 1 hr by fluorescence based PAGE analysis
[2] = Induction of DNA cleavage in 5'-FAM-DNA1(U)/DNA2(C) duplex DNA (unknown origin) assessed as formation DNA8 at 10 uM measured for 5 hrs by fluorescence based PAGE analysis
Method in brief: (§1)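 DNA1(U)/DNA2(X) was annealed 5 min at 70 °C and treated with uracil-DNA glycosylase (0.2 unit/µl, pH 7.4, 37 °C, 15 min) to form the AP site. The 100 nM duplex was re-annealed in 10 mM HEPES-NaOH pH 7.0 with 100 mM NaCl, then incubated with 10 µM ligand at 37 °C for 5–300 min. Reactions were quenched with urea/EDTA loading buffer on ice. Products were run on 12% denaturing PAGE (8 M urea), imaged by 5'-FAM fluorescence, and band ratios (%) quantified.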

[3] = Binding affinity to A-A-C/T-T-G duplex DNA (unknown origin) assessed as change in melting temperature at 10 uM by UV-Vis spectrophotometric analysis (reference value: 52.1 +/- 0.1 degC)
[4] = Binding affinity to A-F-C/T-C-G duplex DNA (unknown origin) assessed as change in melting temperature at 10 uM by UV-Vis spectrophotometric analysis (reference value: 30.7 +/- 0.3 degC)
[5] = Binding affinity to A-F-C/T-G-G duplex DNA (unknown origin) assessed as change in melting temperature at 10 uM by UV-Vis spectrophotometric analysis (reference value: 34.4 +/- 0.2 degC)
[6] = Photo-activated binding affinity to A-F-C/T-T-G duplex DNA (unknown origin) at 100 uM measured for 24 hrs by HPLC analysis
Method in brief: (§2)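 Duplex at 10 µM (F = tetrahydrofuran AP analogue) with 100 µM ligand in 10 mM HEPES-NaOH pH 7.0, 5 mM DTT and 100 mM NaCl. Irradiated with UVA (4 W, 365 nm) at rt. Analysed by reversed-phase C18 HPLC at 50 °C with 254 nm detection, TEAA pH 7.0/MeCN gradient. Product peak identified by MALDI-TOF MS.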

[7] = Photo-activated binding affinity to C-F-A/G-C-T duplex DNA (unknown origin) at 100 uM measured for 24 hrs by HPLC analysis
Method in brief: as §2

[8] = Induction of DNA cleavage in 5'-FAM-DNA1(U)/DNA2(C) duplex DNA (unknown origin) assessed as formation of delta elimination production DNA7 at 10 uM measured for 5 hrs by fluorescence based PAGE analysis
Method in brief: as §1

[9] = Binding affinity to A-F-A/T-C-T duplex DNA (unknown origin) assessed as change in melting temperature at 10 uM by UV-Vis spectrophotometric analysis (reference value: 29.9 +/- 0.3 degC)
[10] = Induction of DNA cleavage in 5'-FAM-DNA1(U)/DNA2(A) duplex DNA (unknown origin) assessed as change in formation of DNA4 at 10 uM by fluorescence based PAGE analysis
Method in brief: as §1

[11] = Induction of DNA cleavage in 5'-FAM-DNA1(U)/DNA2(C) duplex DNA (unknown origin) assessed as formation of beta elimination production DNA4 at 10 uM measured for 30 min by fluorescence based PAGE analysis
Method in brief: as §1

[12] = Binding affinity to A-G-A/T-C-T duplex DNA (unknown origin) assessed as change in melting temperature at 10 uM by UV-Vis spectrophotometric analysis (reference value: 50.3 +/- 0.1 degC)
[13] = Photo-activated binding affinity to A-F-C/T-C-G duplex DNA (unknown origin) assessed as induction of photo reaction at 100 uM measured for 3 hrs by HPLC analysis
Method in brief: as §2

[14] = Photo-activated binding affinity to A-F-C/T-G-G duplex DNA (unknown origin) at 100 uM measured for 24 hrs by HPLC analysis
Method in brief: as §2

[15] = Photo-activated binding affinity to A-F-C/T-A-G duplex DNA (unknown origin) at 100 uM measured for 24 hrs by HPLC analysis
Method in brief: as §2

[16] = Binding affinity to A-T-C/T-A-G duplex DNA (unknown origin) assessed as change in melting temperature at 10 uM by UV-Vis spectrophotometric analysis (reference value: 52.0 +/- 0.1 degC)
[17] = Photo-activated binding affinity to A-F-A/T-C-T duplex DNA (unknown origin) at 100 uM measured for 24 hrs by HPLC analysis
Method in brief: as §2

[18] = Induction of DNA cleavage in 5'-FAM-DNA1(U)/DNA2(A) duplex DNA (unknown origin) assessed as formation of DNA8 at 10 uM by fluorescence based PAGE analysis
Method in brief: as §1

[19] = Photo-activated binding affinity to A-F-C/T-C-G duplex DNA (unknown origin) at 100 uM measured for 24 hrs by HPLC analysis
Method in brief: as §2

[20] = Binding affinity to C-G-A/G-C-T duplex DNA (unknown origin) assessed as change in melting temperature at 10 uM by UV-Vis spectrophotometric analysis (reference value: 55.2 +/- 0.1 degC)
[21] = Binding affinity to A-C-C/T-G-G duplex DNA (unknown origin) assessed as change in melting temperature at 10 uM by UV-Vis spectrophotometric analysis (reference value: 54.8 +/- 0.0 degC)
[22] = Binding affinity to A-G-C/T-C-G duplex DNA (unknown origin) assessed as change in melting temperature at 10 uM by UV-Vis spectrophotometric analysis (reference value: 48.5 +/- 0.1 degC)
[23] = Induction of DNA cleavage in 5'-FAM-DNA1(U)/DNA2(C) duplex DNA (unknown origin) assessed as formation of beta elimination production DNA4 at 10 uM measured for 5 hrs by fluorescence based PAGE analysis
Method in brief: as §1

[24] = Induction of DNA cleavage in 5'-FAM-DNA1(U)/DNA2(A) duplex DNA (unknown origin) assessed as formation DNA8 at 10 uM measured for 5 hrs by fluorescence based PAGE analysis
Method in brief: as §1

[25] = Binding affinity to A-F-C/T-T-G duplex DNA (unknown origin) assessed as change in melting temperature at 10 uM by UV-Vis spectrophotometric analysis (reference value: 33.0 +/- 0.4 degC)
[26] = Binding affinity to A-F-C/T-A-G duplex DNA (unknown origin) assessed as change in melting temperature at 10 uM by UV-Vis spectrophotometric analysis (reference value: 33.6 +/- 0.2 degC)
[27] = Induction of DNA cleavage in 5'-FAM-DNA1(U)/DNA2(C) duplex DNA (unknown origin) assessed as formation of delta elimination production DNA7 at 10 uM by fluorescence based PAGE analysis
Method in brief: as §1

[28] = Induction of DNA cleavage in 5'-FAM-DNA1(U)/DNA2(A) duplex DNA (unknown origin) assessed as formation of delta elimination production DNA7 at 10 uM measured for 5 hrs by fluorescence based PAGE analysis
Method in brief: as §1

[29] = Induction of DNA cleavage in 5'-FAM-DNA1(U)/DNA2(A) duplex DNA (unknown origin) assessed as formation of beta elimination production DNA4 at 10 uM measured for 5 hrs by fluorescence based PAGE analysis
Method in brief: as §1

[30] = Binding affinity to C-F-A/G-C-T duplex DNA (unknown origin) assessed as change in melting temperature at 10 uM by UV-Vis spectrophotometric analysis (reference value: 32.0 +/- 0.4 degC)
[31] = Induction of DNA cleavage in 5'-FAM-DNA1(U)/DNA2(C) duplex DNA (unknown origin) assessed as formation of DNA8 at 10 uM by fluorescence based PAGE analysis
Method in brief: as §1

| Compound | Activity [1] | Activity [2] | ΔTm [3] | ΔTm [4] | ΔTm [5] | Activity [8] | ΔTm [9] | Activity [10] | ΔTm [12] | ΔTm [16] | Activity [18] | Activity [19] | ΔTm [20] | ΔTm [21] | ΔTm [22] | Activity [23] | Activity [24] | ΔTm [25] | ΔTm [26] | Activity [28] | also measured |
| --- | --- | --- | --- | --- | --- | --- | --- | --- | --- | --- | --- | --- | --- | --- | --- | --- | --- | --- | --- | --- | --- |
| NCCCNCCCNCCCn1cnc2c(=O)[nH]c(N)nc21 | inactive |  |  |  |  |  |  |  |  |  |  |  |  |  |  |  |  |  |  |  |  |
| NCCCNCCCNCCCn1cnc2c(=S)[nH]c(N)nc21 | Active | Active | 0.2 °C | 5.4 °C | 1.6 °C | Active | 1.8 °C | Active | 0.7 °C | 0.5 °C | Active | Active | 0.4 °C | 0.5 °C | 0.7 °C | Active | Active | 1.2 °C | 2.3 °C | Active | Activity [6]: inactive; Activity [7]: inactive; Activity [11]: Active; Activity [13]: Active; Activity [14]: inactive; Activity [15]: inactive; Activity [17]: inactive; Activity [27]: Active; Activity [29]: Active; ΔTm [30]: 3.5 °C |
| NCCCNCCCNCCCCCn1cnc2c(=S)[nH]c(N)nc21 |  | Active | 0.7 °C | 4.2 °C | 3.8 °C | Active | 3.3 °C | Active | 0.6 °C | 0.6 °C | Active | Active | 0.9 °C | 1 °C | 0.6 °C | Active | Active | 3.1 °C | 2.8 °C | Active | Activity [31]: Active; Activity [29]: Active; ΔTm [30]: 4.1 °C |
